Calls of active or inactive are those of the source. No cut-off for these calls is given here.
Experiments:
Klebsiella pneumoniae [1] = assay: Antibacterial activity against multidrug-resistant Klebsiella pneumoniae ATCC 700603 after 18 hrs by non-binding surface 96-well plate-based method; assay type: functional
In short: (§1)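 Strains grown in cation-adjusted Mueller Hinton broth at 37 °C for 12 h, diluted 40-fold and regrown 1.5–3 h to mid-log. Inoculum was 5×10^5 CFU/mL in 12-point dose response, in non-binding surface or polystyrene plates, in duplicate. Plates stood at 37 °C for 18 h. MIC was read by OD600.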

Escherichia coli [2] = assay: Antibacterial activity against Escherichia coli ATCC 25922 after 18 hrs by polystyrene 96-well plate-based method; assay type: functional; in short: as §1
Acinetobacter baumannii [3] = assay: Antibacterial activity against Acinetobacter baumannii ATCC 19606 after 18 hrs by non-binding surface 96-well plate-based method; assay type: functional; in short: as §1
Klebsiella pneumoniae [4] = assay: Antibacterial activity against multidrug-resistant Klebsiella pneumoniae ATCC 700603 after 18 hrs by polystyrene 96-well plate-based method; assay type: functional; in short: as §1
Acinetobacter baumannii [5] = assay: Antibacterial activity against Acinetobacter baumannii ATCC 19606 after 18 hrs by polystyrene 96-well plate-based method; assay type: functional
In short: (§2)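 Cultured in cation-adjusted Mueller Hinton broth at 37 °C for 12 h, diluted 40-fold and grown 1.5–3 h to mid-log. Seeded at 5×10^5 CFU/mL over a 12-point dose response in non-binding surface and polystyrene 96-well plates, duplicates (n=2). Incubated static at 37 °C for 18 h. MIC read from OD600 light scattering; colistin and vancomycin as standards.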

Escherichia coli [6] = assay: Antibacterial activity against Escherichia coli ATCC 25922 after 18 hrs by non-binding surface 96-well plate-based method; assay type: functional; in short: as §2
Staphylococcus aureus [7] = assay: Antibacterial activity against methicillin-resistant Staphylococcus aureus ATCC 43300 after 18 hrs by polystyrene 96-well plate-based method; assay type: functional; in short: as §1
Staphylococcus aureus [8] = assay: Antibacterial activity against methicillin-resistant Staphylococcus aureus ATCC 43300 after 18 hrs by non-binding surface 96-well plate-based method; assay type: functional; in short: as §1
[9] = Hemolytic activity against human RBC at 50 uM after 1 hr by Drabkin's assay relative to control; assay type: ADME, cell-based, Erythrocyte; details: human red blood cells (erythrocytes), read-out: Activity
[10] = Hemolytic activity against human RBC at 25 uM after 1 hr by Drabkin's assay relative to control; assay type: ADME, cell-based, Erythrocyte; details: human red blood cells (erythrocytes), read-out: Activity
[11] = Hemolytic activity against human RBC at 6.25 uM after 1 hr by Drabkin's assay relative to control; assay type: ADME, cell-based, Erythrocyte; details: human red blood cells (erythrocytes), read-out: Activity
Escherichia coli [12] = assay: Growth inhibition of Escherichia coli ATCC 25922 at 32 ug/ml after 18 hrs; assay type: functional; details: ATCC 25922, 18 h, read-out: GI
In short: (§3)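 Mid-log cultures were prepared as above and seeded at 5×10^5 CFU/mL with compound at a final 32 μg/mL, then held static at 37 °C for 18 h. Growth was read as OD600. Percent inhibition was calculated against media-only and bacteria-only controls on the same plate.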

Pseudomonas aeruginosa = assay: Growth inhibition of Pseudomonas aeruginosa ATCC 27853 at 32 ug/ml after 18 hrs; assay type: functional; details: ATCC 27853, 18 h, read-out: GI; in short: as §3
Staphylococcus aureus [13] = assay: Growth inhibition of methicillin-resistant Staphylococcus aureus ATCC 43300 at 32 ug/ml after 18 hrs; assay type: functional; details: ATCC 43300, 18 h, read-out: GI
In short: (§4)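 Mid-log cultures in cation-adjusted Mueller Hinton broth were added at 5×10^5 CFU/mL to wells at a final compound concentration of 32 μg/mL. Plates stood at 37 °C for 18 h. Growth was read by OD600, and % inhibition was computed against media-only and untreated-bacteria controls.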

[14] = Hemolytic activity against human RBC at 0.39 uM after 1 hr by Drabkin's assay relative to control; assay type: ADME, cell-based, Erythrocyte; details: human red blood cells (erythrocytes), read-out: Activity
Cryptococcus neoformans = assay: Growth inhibition of Cryptococcus neoformans H99 ATCC 208821 at 32 ug/ml after 24 hrs by resazurin dye-based microspectrophotometric assay; assay type: functional; details: var. grubii H99 ATCC 208821, 24 h, read-out: GI
In short: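 Yeasts were grown 3 days on YPD agar at 30 °C, suspended from five colonies and diluted in YNB broth to a final 2.5×10^3 CFU/mL. Compound at a final 32 μg/mL; incubated 24 h at 35 °C without shaking. C. albicans was read at OD530. C. neoformans was read as OD600–570 after resazurin (0.001% final) and a further 2 h at 35 °C. Fluconazole was the standard.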

[15] = Hemolytic activity against human RBC at 0.78 uM after 1 hr by Drabkin's assay relative to control; assay type: ADME, cell-based, Erythrocyte; details: human red blood cells (erythrocytes), read-out: Activity
Erythrocyte = assay: Hemolytic activity against human RBC after 1 hr by Drabkin's assay; assay type: ADME, cell-based
[16] = Hemolytic activity against human RBC at 3.125 uM after 1 hr by Drabkin's assay relative to control; assay type: ADME, cell-based, Erythrocyte; details: human red blood cells (erythrocytes), read-out: Activity
[17] = Hemolytic activity against human RBC at 1.56 uM after 1 hr by Drabkin's assay relative to control; assay type: ADME, cell-based, Erythrocyte; details: human red blood cells (erythrocytes), read-out: Activity
Acinetobacter baumannii [18] = assay: Growth inhibition of Acinetobacter baumannii ATCC 19606 at 32 ug/ml after 18 hrs; assay type: functional; details: ATCC 19606 = CIP 70.34 = JCM 6841, 18 h, read-out: GI; in short: as §3
Candida albicans = assay: Growth inhibition of Candida albicans ATCC 90028 at 32 ug/ml after 24 hrs by OD530 light-scattering microspectrophotometric method; details: ATCC 90028, 24 h, read-out: GI
Lipid bilayer = assay: Binding affinity to POPC vesicles by surface plasmon resonance spectroscopy
In short: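 SPR on a dextran chip carrying immobilized POPC liposomes, with running buffer of 10 mM HEPES and 100 mM KCl at pH 7.4. Peptides in PBS were flowed at 25 μL/min at 10–1000 μM, with reference-subtracted response units. KD and Rmax were fitted from maximum response versus concentration. Regeneration used 20 mM CHAPS followed by fresh liposomes.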

[19] = Induction of pore formation in DOPC vesicles at 20 uM after 3 hrs by carboxyfluorescein dye leakage assay; details: in the assay text read “after 3 mins” for “after 3 hrs”
In short: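 POPC or DOPC liposomes were hydrated in 10 mM HEPES, 100 mM KCl, pH 7.4, containing 50 mM carboxyfluorescein. Size was checked by dynamic light scattering, and vesicles were used at 2.2×10^10 per mL. Peptide at 20 μM was equilibrated with vesicles for 3 min, and dye leakage was measured.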

Klebsiella pneumoniae [20] = assay: Growth inhibition of multidrug-resistant Klebsiella pneumoniae ATCC 700603 at 32 ug/ml after 18 hrs; assay type: functional; details: ATCC 700603, 18 h, read-out: GI; in short: as §4
[21] = Hemolytic activity against human RBC at 12.5 uM after 1 hr by Drabkin's assay relative to control; assay type: ADME, cell-based, Erythrocyte; details: human red blood cells (erythrocytes), read-out: Activity
[22] = ATCC 19606 = CIP 70.34 = JCM 6841, 18 h
[23] = ATCC 19606 = CIP 70.34 = JCM 6841

Molecule: CN[C@H](CC(C)C)C(=O)N[C@H]1C(=O)N[C@@H](CC(N)=O)C(=O)N[C@H]2C(=O)N[C@H]3C(=O)N[C@H](C(=O)N[C@H](C(=O)O)c4cc(O)cc(O)c4-c4cc3ccc4O)[C@H](O)c3ccc(c(Cl)c3)Oc3cc2cc(c3O[C@@H]2O[C@H](CO)[C@@H](O)[C@H](O)[C@H]2O[C@H]2C[C@](C)(N)[C@H](O)[C@H](C)O2)Oc2ccc(cc2Cl)[C@H]1O [VANCOMYCIN]
- MIC (Klebsiella pneumoniae [1]; ATCC 700603, 18 h): > 32 µg/mL
- MIC (Escherichia coli [2]; ATCC 25922, 18 h): > 32 µg/mL
- MIC (Acinetobacter baumannii [3]; [22]): > 32 µg/mL
- MIC (Klebsiella pneumoniae [4]; ATCC 700603, 18 h): > 32 µg/mL
- MIC (Acinetobacter baumannii [5]; [22]): > 32 µg/mL
- MIC (Escherichia coli [6]; ATCC 25922, 18 h): > 32 µg/mL

Molecule: COLISTIN
- MIC (Klebsiella pneumoniae [1]): 0.06 µg/mL
- MIC (Staphylococcus aureus [7]): > 32 µg/mL
- MIC (Escherichia coli [2]): 0.125 µg/mL
- MIC (Acinetobacter baumannii [3]; [23]): 0.06 to 0.125 µg/mL
- MIC (Klebsiella pneumoniae [4]): 0.25 µg/mL
- MIC (Acinetobacter baumannii [5]; [23]): 1 µg/mL
- MIC (Escherichia coli [6]): 0.016 µg/mL
- MIC (Staphylococcus aureus [8]): > 32 µg/mL

Molecule: CC(C)(C)OC(=O)N1CCC[C@H]1C(=O)N1CCCN1C(=O)N1CCC[C@H]1C(=O)N1CCCN1C(=O)N1CCC[C@H]1C(=O)N1CCCN1C(=O)N1CCC[C@H]1C(=O)N1CCCN1C(=O)N1CCC[C@H]1C(=O)N1CCCN1C(=O)N1CCC[C@H]1C(=O)N1CCCN1C(=O)N1CCC[C@H]1C(=O)N1CCCN1C(=O)N1CCC[C@H]1C(=O)N1CCCN1C(=O)OCc1ccccc1
- hemolysis at 1 h, 50 µM [9]: -0.42%
- hemolysis at 1 h, 25 µM [10]: -0.23%
- hemolysis at 1 h, 6.25 µM [11]: -0.11%
- inhibition of growth at 32 µg/mL (Escherichia coli [12]): 5.27%
- inhibition of growth at 32 µg/mL (Pseudomonas aeruginosa): -8.18%
- inhibition of growth at 32 µg/mL (Staphylococcus aureus [13]): 20.7%
- hemolysis at 1 h, 0.39 µM [14]: -0.04%
- inhibition of growth at 32 µg/mL (Cryptococcus neoformans): -3.43%
- hemolysis at 1 h, 0.78 µM [15]: 0.15%
- Activity (Erythrocyte): Dose-dependent effect
- hemolysis at 1 h, 3.125 µM [16]: 0.02%
- hemolysis at 1 h, 1.56 µM [17]: -0.04%
- inhibition of growth at 32 µg/mL (Acinetobacter baumannii [18]): 17.8%
- inhibition of growth at 32 µg/mL (Candida albicans): 2.92%
- Kd (Lipid bilayer): 440 µM
- Rmax (Lipid bilayer): 632
- Activity [19]: inactive
- inhibition of growth at 32 µg/mL (Klebsiella pneumoniae [20]): 5.27%
- hemolysis at 1 h, 12.5 µM [21]: -0.17%

— ChEMBL document CHEMBL4196059, “Design, synthesis, and biological evaluation of stable β6.3-Helices: Discovery of non-hemolytic antibacterial peptides” (Eur J Med Chem, 2018)
